Measured values from ChEMBL document CHEMBL4842319, “Synthesis of alkynylated 1,2,4-oxadiazole/1,2,3-1H-triazole glycoconjugates: Discovering new compounds for use in chemotherapy against lung carcinoma and Mycobacterium tuberculosis” (Eur J Med Chem, 2021).
≈ marks a conversion by molar mass, not a printed value.

Legend:
[1] = Cytotoxicity against African green monkey Vero cells assessed as reduction in cell viability measured after 5 days by MTT assay; format: cell-based; conditions: chlorocebus sabaeus, time 5 day
Outline: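 Vero cells in DMEM with 10% inactivated FBS, plated at 1×10⁴ cells/well 24 h before treatment. Compounds were applied at 800, 400, 200, 100 and 50 µM, with at most 0.8% DMSO, for 5 days at 37 °C. MTT (1 mg/mL) was added for 4 h, formazan solubilised in DMSO and OD570 read. CC50 is the concentration giving a 50% reduction in absorbance.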

[2] = Selectivity index, ratio of CC50 for human HepG2 cells to MIC for antimycobacterial activity against Mycobacterium tuberculosis H37Rv ATCC 27294; format: toxicity; conditions: read-out: Selectivity Index
[3] = Cytotoxicity against human HepG2 cells assessed as reduction in cell viability incubated for 48 hrs by MTT assay; format: cell-based
Outline: (§1)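 RAW 264.7 macrophages and HepG2 cells were cultured in DMEM at 37 °C, 5% CO2. For the assay, 10⁵ cells/well were preincubated for 24 h, then exposed to compounds at […] for 48 h, in duplicate. MTT (5 mg/mL in PBS) was added for 2 h and absorbance read at 570 nm. Untreated wells served as the negative control. CC50 obtained by regression analysis.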

[4] = tested on: Mycobacterium tuberculosis; experiment: Antimycobacterial activity against Mycobacterium tuberculosis H37Ra ATCC 25177 assessed as inhibition of bacterial growth incubated for 9 days by resazurin microtiter assay; format: functional; conditions: H37Ra ATCC 25177, 216 h, time 9 day
Outline: (§2)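 REMA broth microdilution in 7H9-S medium, run in duplicate. Test compounds were serially two-fold diluted on the plate from 64 to 0.5 µg/mL. Inoculum taken from fresh Löwenstein-Jensen culture, adjusted to McFarland no. 1 and diluted 1:20. Plates were sealed and incubated at 37 °C in normal atmosphere for 9 days, then resazurin was added. Rifampicin and ethambutol served as standards. MIC reported in µg/mL.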

[5] = tested on: Mycobacterium tuberculosis; experiment: Antimycobacterial activity against Mycobacterium tuberculosis H37Rv ATCC 27294 assessed as inhibition of bacterial growth incubated for 9 days by resazurin microtiter assay; format: functional; conditions: H37Rv ATCC 27294, 216 h, time 9 day; outline: as §2
[6] = Selectivity index, ratio of CC50 for mouse RAW264.7 cells to MIC for antimycobacterial activity against Mycobacterium tuberculosis H37Rv ATCC 27294; format: toxicity; conditions: read-out: Selectivity Index
[7] = Cytotoxicity against mouse RAW264.7 cells assessed as reduction in cell viability incubated for 48 hrs by MTT assay; format: cell-based; outline: as §1
HCT-116 = experiment: Cytotoxicity against human HCT-116 cells assessed as inhibition of cell proliferation at 25 uM incubated for 72 hrs by MTT assay relative to control; format: functional; parameters: scale not given: the % may be the effect or the level left
Outline: (§3)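 Tumor lines from NCI. PC-3, HCT-116 and NCIH-460 were grown in RPMI 1640; SKMEL-103 and AGP-01 in DMEM; all with 10% FBS at 37 °C, 5% CO2. Seeding was 0.3×10⁶ cells/mL for SKMEL-103 and AGP-01, 0.1×10⁶ for PC-3 and NCIH-460, and 0.7×10⁵ for HCT-116. Cells were exposed to compound at 25 µM for 72 h. Cells were centrifuged, 1% MTT added for 3 h, formazan dissolved in DMSO and read at 570 nm.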

NCI-H460 [8] = experiment: Cytotoxicity against human NCI-H460 cells assessed as inhibition of cell proliferation at 25 uM incubated for 72 hrs by MTT assay relative to control; format: functional; parameters: scale not given: the % may be the effect or the level left; outline: as §3
[9] = Cytotoxicity against human AGP01 cells assessed as inhibition of cell proliferation at 25 uM incubated for 72 hrs by MTT assay relative to control; format: functional; parameters: scale not given: the % may be the effect or the level left; outline: as §3
SK-MEL-103 = experiment: Cytotoxicity against human SK-MEL-103 cells assessed as inhibition of cell proliferation at 25 uM incubated for 72 hrs by MTT assay relative to control; format: functional; parameters: scale not given: the % may be the effect or the level left; outline: as §3
PC-3 = experiment: Cytotoxicity against human PC-3 cells assessed as inhibition of cell proliferation at 25 uM incubated for 72 hrs by MTT assay relative to control; format: functional; parameters: scale not given: the % may be the effect or the level left; outline: as §3
NCI-H460 [10] = experiment: Antiproliferative activity against human NCI-H460 cells assessed as inhibition of cell growth incubated for 72 hrs by MTT assay; format: functional, cell-based; conditions: NCI-H460, 72 h
Outline: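 NCIH-460 cells in RPMI 1640 with 10% FBS at 0.1×10⁶ cells/mL, treated for 72 h at 37 °C, 5% CO2. MTT read-out: 1% MTT for 3 h, formazan dissolved in DMSO, absorbance at 570 nm. IC50 derived from absorbances by nonlinear regression.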

[11] = tested on: Mycobacterium tuberculosis; experiment: Antimycobacterial activity against Mycobacterium tuberculosis H37Rv ATCC 27294 assessed as inhibition of bacterial growth by agar dilution method; format: functional
[12] = tested on: Mycobacterium tuberculosis; experiment: Antitubercular activity against Mycobacterium tuberculosis H37Rv; format: functional

## CC(=O)OC[C@H]1O[C@H](OC[C@@H](Cn2cc(CN(c3nc(-c4ccc(C(F)(F)F)cc4)no3)C3CCCCC3)nn2)OC(C)=O)C=C[C@@H]1OC(C)=O
[1]
  CC50 at 120 h: 706 µM
[2]
  selectivity ratio: 1.67
[3]
  CC50 at 48 h: 81.4 µg/mL (≈ 113 µM)
[4]
  MIC: ≥ 64 µg/mL
[5]
  MIC: ≥ 64 µg/mL
[6]
  selectivity ratio: < 1
[7]
  CC50 at 48 h: 64.1 µg/mL (≈ 89 µM)

## C#CCN(c1nc(-c2cccc(Br)c2)no1)C1CCCCC1
[2]
  selectivity ratio: 1.67
HCT-116
  Activity: 65.6%
[3]
  CC50 at 48 h: 53.5 µg/mL (≈ 148 µM)
NCI-H460 [8]
  Activity: 17.9%
[4]
  MIC: ≥ 64 µg/mL
[5]
  MIC: 32 µg/mL (≈ 88.8 µM)
[9]
  Activity: 69.1%
[6]
  selectivity ratio: 0.9
SK-MEL-103
  Activity: 39.4%
PC-3
  Activity: 58.6%
[7]
  CC50 at 48 h: 31.8 µg/mL (≈ 88.2 µM)

## CC(=O)OC[C@H]1O[C@H](OC[C@@H](Cn2cc(CN(c3nc(-c4cccc(C)c4)no3)C3CCCCC3)nn2)OC(C)=O)C=C[C@@H]1OC(C)=O
[2]
  selectivity ratio: < 0.61
HCT-116
  Activity: 69.5%
[3]
  CC50 at 48 h: 39.2 µg/mL (≈ 58.8 µM)
NCI-H460 [8]
  Activity: 26.1%
[4]
  MIC: ≥ 64 µg/mL
[5]
  MIC: ≥ 64 µg/mL
[9]
  Activity: 38.9%
[6]
  selectivity ratio: < 0.72
SK-MEL-103
  Activity: 69%
PC-3
  Activity: 9.2%
[7]
  CC50 at 48 h: 46.4 µg/mL (≈ 69.6 µM)

## COc1ccc(-c2noc(N(Cc3cn(C[C@H](CO[C@@H]4C=C[C@H](OC(C)=O)[C@@H](COC(C)=O)O4)OC(C)=O)nn3)C3CCCCC3)n2)cc1
[1]
  CC50 at 120 h: 575 µM
[2]
  selectivity ratio: 4.41
HCT-116
  Activity: 24.2%
[3]
  CC50 at 48 h: 141 µg/mL (≈ 207 µM)
NCI-H460 [8]
  Activity: 24.2%
[4]
  MIC: 16 µg/mL (≈ 23.4 µM)
[5]
  MIC: 32 µg/mL (≈ 46.9 µM)
[9]
  Activity: 59.2%
[6]
  selectivity ratio: 2.7
SK-MEL-103
  Activity: 29.8%
PC-3
  Activity: 21.6%
[7]
  CC50 at 48 h: 86.3 µg/mL (≈ 126 µM)

## CC(=O)OC[C@H]1O[C@H](OC[C@@H](Cn2cc(CN(c3nc(-c4ccc(C)cc4)no3)C3CCCCC3)nn2)OC(C)=O)C=C[C@@H]1OC(C)=O
[1]
  CC50 at 120 h: 498 µM
[2]
  selectivity ratio: 2.3
[3]
  CC50 at 48 h: 36.8 µg/mL (≈ 55.2 µM)
[4]
  MIC: 8 µg/mL (≈ 12 µM)
[5]
  MIC: 16 µg/mL (≈ 24 µM)
[6]
  selectivity ratio: 2.83
[7]
  CC50 at 48 h: 45.3 µg/mL (≈ 68 µM)

## C#CCN(c1nc(-c2cccc(C)c2)no1)C1CCCCC1
[2]
  selectivity ratio: 1.38
HCT-116
  Activity: 86.5%
[3]
  CC50 at 48 h: 44.4 µg/mL (≈ 150 µM)
NCI-H460 [8]
  Activity: 40.2%
[4]
  MIC: ≥ 64 µg/mL
[5]
  MIC: 32 µg/mL (≈ 108 µM)
[9]
  Activity: 94.5%
[6]
  selectivity ratio: 0.8
SK-MEL-103
  Activity: 87.7%
PC-3
  Activity: 29.4%
[7]
  CC50 at 48 h: 25.9 µg/mL (≈ 87.6 µM)

## C#CCN(c1nc(-c2ccc(OC)cc2)no1)C1CCCCC1
[2]
  selectivity ratio: 1.13
HCT-116
  Activity: 40.7%
[3]
  CC50 at 48 h: 72.5 µg/mL (≈ 233 µM)
NCI-H460 [10]
  IC50: 1 µg/mL (≈ 3.21 µM)
NCI-H460 [8]
  Activity: 69.1%
[4]
  MIC: ≥ 64 µg/mL
[5]
  MIC: 64 µg/mL (≈ 206 µM)
[9]
  Activity: 57.3%
[6]
  selectivity ratio: 0.46
SK-MEL-103
  Activity: 37.3%
PC-3
  Activity: 23.7%
[7]
  CC50 at 48 h: 28 µg/mL (≈ 89.8 µM)

## CCCCCc1ccc(-c2cn(CC(O)COc3cccc4c3OCC3(CCCCC3)C4=O)nn2)cc1 (configuration not stated)
[11]
  MIC: 0.78 µg/mL (≈ 1.55 µM)

## C#CCN(c1nc(-c2ccc(F)cc2)no1)C1CCCCC1
[2]
  selectivity ratio: 0.64
HCT-116
  Activity: 44.9%
[3]
  CC50 at 48 h: 41.1 µg/mL (≈ 137 µM)
NCI-H460 [10]
  IC50: 1.16 µg/mL (≈ 3.88 µM)
NCI-H460 [8]
  Activity: 50.5%
[4]
  MIC: 64 µg/mL (≈ 214 µM)
[5]
  MIC: 64 µg/mL (≈ 214 µM)
[9]
  Activity: 50.4%
[6]
  selectivity ratio: 0.32
SK-MEL-103
  Activity: 47.3%
PC-3
  Activity: 25.4%
[7]
  CC50 at 48 h: 20.9 µg/mL (≈ 69.9 µM)

## CC(C)c1ccc(-c2nc(CN3CCN(c4ccnc5c(-c6cccnc6)cccc45)CC3)no2)cc1
[12]
  MIC: 0.25 µg/mL (≈ 0.51 µM)

## CC(=O)OC[C@H]1O[C@H](OC[C@@H](Cn2cc(CN(c3nc(-c4ccc(F)cc4)no3)C3CCCCC3)nn2)OC(C)=O)C=C[C@@H]1OC(C)=O
[2]
  selectivity ratio: < 0.45
HCT-116
  Activity: 44.9%
[3]
  CC50 at 48 h: 28.8 µg/mL (≈ 42.9 µM)
NCI-H460 [8]
  Activity: 17.7%
[4]
  MIC: ≥ 64 µg/mL
[5]
  MIC: ≥ 64 µg/mL
[9]
  Activity: 69.4%
[6]
  selectivity ratio: < 0.49
SK-MEL-103
  Activity: 20.7%
PC-3
  Activity: 7.1%
[7]
  CC50 at 48 h: 31.5 µg/mL (≈ 46.9 µM)

## C#CCN(c1nc(-c2cccc([N+](=O)[O-])c2)no1)C1CCCCC1
[2]
  selectivity ratio: < 0.71
HCT-116
  Activity: 24.8%
[3]
  CC50 at 48 h: 45.5 µg/mL (≈ 139 µM)
NCI-H460 [8]
  Activity: 5.8%
[4]
  MIC: ≥ 64 µg/mL
[5]
  MIC: ≥ 64 µg/mL
[9]
  Activity: 46%
[6]
  selectivity ratio: < 0.53
SK-MEL-103
  Activity: 44.4%
PC-3
  Activity: 7.2%
[7]
  CC50 at 48 h: 34.2 µg/mL (≈ 105 µM)

## C#CCOc1ccc(-c2noc(NC3CCCCC3)n2)cc1
[2]
  selectivity ratio: 3.7
HCT-116
  Activity: 43.3%
[3]
  CC50 at 48 h: 119 µg/mL (≈ 399 µM)
NCI-H460 [10]
  IC50: 5.3 µg/mL (≈ 17.8 µM)
NCI-H460 [8]
  Activity: 75.7%
[4]
  MIC: 32 µg/mL (≈ 108 µM)
[5]
  MIC: 32 µg/mL (≈ 108 µM)
[9]
  Activity: 2.6%
[6]
  selectivity ratio: 1.29
SK-MEL-103
  Activity: 62.8%
PC-3
  Activity: 64.2%
[7]
  CC50 at 48 h: 38.3 µg/mL (≈ 129 µM)

## CC(=O)OC[C@H]1O[C@H](OC[C@@H](Cn2cc(CN(c3nc(-c4ccccc4)no3)C3CCCCC3)nn2)OC(C)=O)C=C[C@@H]1OC(C)=O
[1]
  CC50 at 120 h: 607 µM
[2]
  selectivity ratio: 1.24
[3]
  CC50 at 48 h: 19.9 µg/mL (≈ 30.5 µM)
[4]
  MIC: 16 µg/mL (≈ 24.5 µM)
[5]
  MIC: 16 µg/mL (≈ 24.5 µM)
[6]
  selectivity ratio: 1.78
[7]
  CC50 at 48 h: 28.6 µg/mL (≈ 43.8 µM)

## COc1cccc2c1C(=O)c1c(O)c3c(c(O)c1C2=O)C[C@@](O)(C(=O)CO)C[C@@H]3O[C@H]1C[C@H](N)[C@H](O)[C@H](C)O1 [DOXORUBICIN]
NCI-H460 [10]
  IC50: 0.08 µg/mL (≈ 0.147 µM)
